Measured values reported in ChEMBL document CHEMBL4038313, “Expanding the Antiviral Spectrum of 3-Fluoro-2-(phosphonomethoxy)propyl Acyclic Nucleoside Phosphonates: Diamyl Aspartate Amidate Prodrugs” (J Med Chem, 2017).

Experiments:
[1] = test system: Human immunodeficiency virus 1; assay: Antiviral activity against CXCR4-tropic HIV-1 NL4-3 infected in human TZM-bl cells assessed as inhibition of virus-induced cytopathic effect preincubated with cells for 30 mins followed by viral infection measured after 48 hrs in presence of p-24 HIV-1 Ag by luciferase reporter gene assay; assay type: functional, cell-based; details: Human immunodeficiency virus 1, NL4-3, TZM-bl
Procedure, shortened: (§1)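 TZM-bl cells, 1 × 10^4 per well in DMEM with 10% FBS and 10 mM […], incubated 30 min at 37 °C with compound. Then HIV-1 NL4.3 (X4) or BaL (R5) added at 100 pg p24 Ag per well. After 48 h, cells lysed with luciferase substrate. Tat-induced luminescence read after 10 min dark incubation as a measure of replication.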

[2] = test system: Human immunodeficiency virus 1; assay: Antiviral activity against CCR5 tropic HIV1 BaL infected in human TZM-bl cells assessed as inhibition of virus-induced cytopathic effect preincubated with cells for 30 mins followed by viral infection measured after 48 hrs in presence of p-24 HIV-1 Ag by luciferase reporter gene assay; assay type: functional, cell-based; details: Human immunodeficiency virus 1, BaL; procedure, shortened: as §1
[3] = Cytotoxicity against human TZM-bl cells assessed as cell viability by tetrazolium dye assay; assay type: cell-based
[4] = Selectivity index, ratio of CC50 for human TZM-bl cells to EC50 for CXCR4-tropic HIV-1 NL4-3 infected in human TZM-bl cells; assay type: toxicity, cell-based; details: read-out: Ratio CC50/EC50
[5] = Selectivity index, ratio of CC50 for human TZM-bl cells to EC50 for CCR5 tropic HIV1 BaL infected in human TZM-bl cells; assay type: toxicity, cell-based; details: read-out: Ratio CC50/EC50
[6] = test system: Hepatitis B virus; assay: Antiviral activity against HBV ayw1 infected in human HepG2(2.2.15) cells assessed as reduction in viral replication by measuring extracellular viral DNA copy number after 6 days by real-time qPCR method; assay type: functional, cell-based; details: ayw1, HepG2 2.2.15, 144 h
Procedure, shortened: (§2)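 HepG2.2.15 cells (two copies of HBV ayw1 genome), 1.5 × 10^4/well in DMEM with 2% FBS and 380 μg/mL G418. After 16–24 h, compound added in triplicate, medium with compound renewed at day 3. Supernatant collected at day 6, Pronase-treated, and extracellular HBV DNA measured by TaqMan qPCR (precore/core) against an HBV DNA standard curve. EC50/EC90 derived; CC50 by MTS uptake.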

[7] = Cytotoxicity against human HepG2.2.15 cells assessed as cell viability by tetrazolium dye uptake assay; assay type: cell-based, HepG2 2.2.15
Procedure, shortened: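 HepG2.2.15 cells (two integrated copies of HBV ayw1 genome) were seeded at 1.5 × 10^4 cells/well in DMEM with 2% FBS, 380 μg/mL G418, glutamine, antibiotics and nonessential amino acids. After 16−24 h, medium with various compound concentrations was added in triplicate and renewed on day 3. After 6 days of treatment, viability was read by MTS uptake and CC50 was calculated.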

[8] = Selectivity index, ratio of CC50 for HepG2.2.15 cells to EC50 for HBV ayw1 infected in human HepG2(2.2.15) cells assessed as reduction in viral replication by measuring extracellular viral DNA copy; procedure, shortened: as §2
[9] = test system: Human betaherpesvirus 5; assay: Antiviral activity against Human cytomegalovirus AD169 infected in HEL cells assessed as inhibition of virus-induced cytopathic effect; assay type: functional, cell-based; details: Human betaherpesvirus 5, AD169, HEL
Procedure, shortened: (§3)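 HEL fibroblast monolayers inoculated with 100 CCID50 HCMV (AD-169, Davis) or 20 PFU VZV (TK+ Oka, TK− 07-1). Adsorbed 1–2 h, inoculum removed, then incubated with compound dilutions. HCMV cytopathicity or VZV plaques scored once untreated infected controls reached completion. EC50 is 50% reduction. SI is CC50/EC50, and the potency ratio is the ratio of EC50s.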

[10] = test system: Human betaherpesvirus 5; assay: Antiviral activity against HCMV Davis strain infected in HEL cells assessed as inhibition of virus-induced cytopathic effect; assay type: functional, cell-based; details: Human betaherpesvirus 5, Davis; procedure, shortened: as §3
[11] = test system: Human alphaherpesvirus 3; assay: Antiviral activity against thymidine kinase expressing Varicella-Zoster virus Oka strain assessed as inhibition of plaque formation; assay type: functional; details: Human alphaherpesvirus 3, strain Oka vaccine; procedure, shortened: as §3
[12] = test system: Human alphaherpesvirus 3; assay: Antiviral activity against thymidine kinase deficient Varicella-Zoster virus 07-1 infected in HEL cells assessed as inhibition of plaque formation; assay type: functional, cell-based; details: Human alphaherpesvirus 3, 07-1, HEL; procedure, shortened: as §3
[13] = Cytotoxic activity against HEL cells assessed as alteration of cell morphology after 3 days by microscopic method; assay type: cell-based; details: human
Procedure, shortened: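 HEL cells with compound; MCC is the lowest concentration giving microscopically detectable alteration of cell morphology.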

[14] = Stability of the compound in buffer of pH 1 at 2 mg after 6 hrs by 31P NMR spectroscopy; assay type: physicochemical; details: pH 1, 6 h
Procedure, shortened: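 2.0 mg compound in 0.2 mL acetone-d6 plus 0.3 mL pH 1 buffer (equal parts 0.2 M HCl and 0.2 M KCl). In situ 31P NMR (202 MHz) at 37 °C, spectra every 30 min over 14 h.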

[15] = Stability of the compound in phosphate buffer of pH 8 at 1 mg after 2 hrs by 31P NMR spectroscopy; assay type: physicochemical; details: pH 8, 2 h
Procedure, shortened: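 1 mg compound in 0.2 mL acetone-d6 plus 0.3 mL pH 8 buffer (0.1 M Na2HPO4 adjusted with 0.1 M HCl). In situ 31P NMR (202 MHz) at 37 °C, spectra every 30 min over 14 h.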

[16] = test system: Human immunodeficiency virus 1; assay: (§4) Antiviral activity against CXCR4-tropic HIV-1 NL4-3 infected in human PHA-stimulated PBMC assessed as inhibition of viral replication by measuring reduction in p24 antigen production preincubated with cells for 30 mins followed by viral infection measured on day 10 post infection in presence of IL-2 by ELISA; assay type: functional; details: Human immunodeficiency virus 1, NL4-3
Procedure, shortened: (§5)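 PBMCs stimulated with 2 μg/mL PHA for 3 days at 37 °C, then 5 × 10^5 cells/ml preincubated 30 min at 37 °C with serial compound dilutions plus 2 ng/mL IL-2. Infected with 1500 pg/well HIV-1 BaL or 500 pg/well other isolates. IL-2 re-added on days 3 and 6. Supernatant p24 Ag measured by ELISA at day 10. EC50 is 50% inhibition of replication.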

[17] = test system: Human immunodeficiency virus 1; assay: as §4, with “CCR5 tropic HIV1 BaL” for “CXCR4-tropic HIV-1 NL4-3”; assay type: functional; details: Human immunodeficiency virus 1, BaL; procedure, shortened: as §5
[18] = Cytotoxicity against human PHA-stimulated PBMC assessed as cell viability by tetrazolium dye assay; assay type: cell-based
[19] = Selectivity index, ratio of CC50 for human PHA-stimulated PBMC to IC50 for CXCR4-tropic HIV-1 NL4-3 infected in human PHA-stimulated PBMC
[20] = Selectivity index, ratio of CC50 for human PHA-stimulated PBMCs to IC50 for CCR5 tropic HIV1 BaL infected in human PHA-stimulated PBMC
[21] = test system: Human immunodeficiency virus 1; assay: Antiviral activity against HIV-1 infected in human MT4 cells measured on day 5 post-infection by trypan blue dye staining-based method; assay type: functional, cell-based; details: Human immunodeficiency virus 1, MT4, 120 h
[22] = test system: Human immunodeficiency virus 2; assay: Antiviral activity against HIV-2 infected in human MT4 cells measured on day 5 post-infection by trypan blue dye staining-based method; assay type: functional, cell-based; details: Human immunodeficiency virus 2, MT4, 120 h
[23] = test system: Hepatitis B virus; assay: Antiviral activity against HBV infected in human HepG2(2.2.15) cells assessed as decrease in extracellular HBV DNA levels after 12 days by dot blot analysis; assay type: functional, cell-based; details: HepG2 2.2.15, 288 h

Row | Structure (SMILES) | EC50 [1] | EC50 [2] | CC50 [3] | selectivity ratio [4] | selectivity ratio [5] | EC50 [6] | EC90 [6] | CC50 [7] | Ratio CC50/EC50 [8] | EC50 [9] | EC50 [10] | EC50 [11] | EC50 [12] | MCC at 72 h [13] | other results
1 | CCCCCOC(=O)C[C@H](NP(=O)(CO[C@H](CF)Cn1cc(C)c(=O)[nH]c1=O)Oc1ccccc1)C(=O)OCCCCC (stereo partly drawn) | > 43.4 µM | > 43.4 µM | 43.4 µM | < 1 | < 1 | 42.4 µM | > 100 µM | 33.5 µM | <1 | > 31.9 µM | > 31.9 µM | 19.7 µM | 23.1 µM | 159 µM | Stability [14]: Unstable; Stability [15]: Unstable
2 | Nc1ncnc2c1ncn2C[C@@H](CF)OCP(=O)(O)O | 5.95 µM | 6.47 µM | > 100 µM | > 17 | > 15 | > 1.65 µM | > 100 µM | > 100 µM | >61 | > 328 µM | > 328 µM | 98 µM | 131 µM | > 328 µM | IC50 [16]: 1.19 µM; IC50 [17]: 3.73 µM; CC50 [18]: > 100 µM; Ratio CC50/IC50 [19]: 84; Ratio CC50/IC50 [20]: 27; EC50 [21]: 8 µM; EC50 [22]: 8 µM; EC50 [23]: 1.2 µM
